Results: ChEMBL document CHEMBL1124759, “Fluoronaphthyridines and quinolones as antibacterial agents. 2. Synthesis and structure-activity relationships of new 1-tert-butyl 7-substituted derivatives” (J Med Chem, 1990)
≈ marks a conversion by molar mass, not a printed value.

Experiments:
[1] = system: Enterococcus faecalis; assay: In vitro minimum inhibitory concentration (MIC) against Enterococcus faecalis A 9808 at 37 degrees C for 18 h.; format: functional
How it was run: (§1)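 Two-fold serial broth dilution in nutrient broth. Inoculum adjusted to 10^6 cfu/mL. Compounds tested from 0.0005 to 250 µg/mL.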

[2] = system: Staphylococcus aureus; assay: In vitro minimum inhibitory concentration (MIC) against Staphylococcus aureus Smith A 9537 at 37 degrees C for 18 hr; format: functional; how it was run: as §1
[3] = system: Enterobacter cloacae; assay: In vitro minimum inhibitory concentration (MIC) against Enterobacter cloacae A 9656 at 37 degrees C for 18 h.; format: functional
[4] = system: Serratia marcescens; assay: In vitro minimum inhibitory concentration (MIC) against Serratia marcescens A 20019 at 37 degrees C for 18 hr; format: functional; how it was run: as §1
[5] = system: Escherichia coli; assay: In vitro minimum inhibitory concentration (MIC) against Escherichia coli A 15119 at 37 degrees Celsius for 18 h.; format: functional; how it was run: as §1
[6] = system: Enterococcus faecium; assay: In vitro minimum inhibitory concentration (MIC) against Enterococcus faecium A 24885 at 37 degrees C for 18 h.; format: functional; how it was run: as §1
[7] = system: Klebsiella pneumoniae; assay: In vitro minimum inhibitory concentration (MIC) against Klebsiella pneumoniae A 9664 at 37 degrees C for 18 h.; format: functional; how it was run: as §1
[8] = system: Pseudomonas aeruginosa; assay: In vitro minimum inhibitory concentration (MIC) against Pseudomonas aeruginosa A 9843 at 37 degree C for 18 h; format: functional; how it was run: as §1
[9] = system: Morganella morganii; assay: In vitro minimum inhibitory concentration (MIC) against Morganella morganii A 15153 at 37 degrees C for 18 h.; format: functional; how it was run: as §1
[10] = system: Klebsiella pneumoniae; assay: Efficacy on systematic infections against Klebsiella pneumoniae A 9664 after oral administration in mice; format: functional; settings: read-out: PD50
How it was run: (§2)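 Mice given compound orally after lethal systemic infection. Read-out is the oral dose protecting 50% of mice from death (PD50), reported in mg/kg.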

[11] = system: Staphylococcus aureus; assay: Efficacy on systematic infections against Staphylococcus aureus A 9537 after oral administration in mice; format: functional; settings: read-out: PD50; how it was run: as §2
[12] = system: Escherichia coli; assay: Efficacy on systematic infections against Escherichia coli A 15119 after oral administration in mice; format: functional; settings: read-out: PD50; how it was run: as §2
[13] = system: Pseudomonas aeruginosa; assay: Efficacy on systematic infections against Pseudomonas aeruginosa A 9843 after oral administration in mice; format: functional; settings: read-out: PD50; how it was run: as §2
[14] = system: Escherichia coli; assay: In vitro minimum inhibitory concentration (MIC) against Escherichia coli A 15119 at 37 degrees C for 18 h.; format: functional; how it was run: as §1
[15] = system: Klebsiella pneumoniae; assay: In vitro minimum inhibitory concentration (MIC) against Klebsiella pneumoniae A 9664 at 37 degrees Celsius for 18 h.; format: functional; how it was run: as §1
[16] = system: Pseudomonas aeruginosa; assay: In vitro minimum inhibitory concentration (MIC) against Pseudomonas aeruginosa A 9843 at 37 degrees Celsius for 18 h; format: functional; how it was run: as §1
[17] = system: Klebsiella pneumoniae; assay: In vitro minimum inhibitory concentration (MIC) […] A 9664 at 37 degrees Celsius for 18 h.; format: functional; how it was run: as §1
[18] = (§3) Tested for aqueous solubility; format: physicochemical; settings: aqueous medium; read-out: S
How it was run: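 An excess of solid was shaken overnight in water for injection at isoelectric pH. The mixture was filtered, and the filtrate was diluted and quantified by HPLC with UV detection.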

[19] = system: Canis familiaris; assay: in vivo; settings: dog, po, 25 mg/kg
[20] = system: Klebsiella pneumoniae; assay: In vitro minimum inhibitory concentration (MIC) against Klebsiella pneumoniae A 9664 at 37 degrees C for 18 h; format: functional; how it was run: as §1
[21] = in vivo; settings: dog, urine, po, 25 mg/kg
[22] = system: Mus musculus; assay: Dose to protect 50% of mice from lethal infection after peroral administration.; format: functional; settings: po; how it was run: as §2
[23] = system: Canis familiaris; assay: in vivo; settings: dog, po, 25 mg/kg; remark: listed apart in the source
[24] = organism: Canis familiaris; settings: dog, in vivo, po, 25 mg/kg
[25] = system: Mus musculus; assay: Dose to protect 50% of mice from lethal infection after intravenous administration; format: functional
[26] = as §3; settings: aqueous medium
[27] = system: Staphylococcus aureus; assay: Efficacy on systematic infections against Staphylococcus aureus Smith A 9537 after oral administration in mice; format: functional; settings: read-out: PD50; how it was run: as §2

## CC(C)(C)n1cc(C(=O)O)c(=O)c2cc(F)c(N3C[C@@H](N)[C@@H](F)C3)nc21.CS(=O)(=O)O
[1]
  MIC: 0.5 µg/mL
[2]
  MIC: 0.015 µg/mL
[3]
  MIC: 0.25 µg/mL
[4]
  MIC: 0.5 µg/mL
[5]
  MIC: 0.25 µg/mL
[6]
  MIC: 4 µg/mL
[7]
  MIC: 0.06 µg/mL
[8]
  MIC: 2 µg/mL
[9]
  MIC: 0.5 µg/mL

## CS(=O)(=O)O.C[C@H]1CN(c2nc3c(cc2F)c(=O)c(C(=O)O)cn3C(C)(C)C)C[C@@H]1N
[1]
  MIC: 0.06 µg/mL
[10]
  ED50: 6.3 mg/kg
[2]
  MIC: 0.008 µg/mL
[11]
  ED50: 1.6 mg/kg
[12]
  ED50: 2.4 mg/kg
[13]
  ED50: 6.3 mg/kg
[3]
  MIC: 0.015 µg/mL
[4]
  MIC: 0.13 µg/mL
[6]
  MIC: 0.5 µg/mL
[8]
  MIC: 0.25 µg/mL
[14]
  MIC: 0.015 µg/mL
[9]
  MIC: 0.13 µg/mL
[15]
  MIC: 0.06 µg/mL

## CCNCC1CCN(c2nc3c(cc2F)c(=O)c(C(=O)O)cn3C(C)(C)C)C1 (centres undefined)
[1]
  MIC: 2 µg/mL (≈ 5.12 µM)
[2]
  MIC: 0.13 µg/mL (≈ 0.333 µM)
[3]
  MIC: 0.25 µg/mL (≈ 0.64 µM)
[4]
  MIC: 1 µg/mL (≈ 2.56 µM)
[6]
  MIC: 8 µg/mL (≈ 20.5 µM)
[16]
  MIC: 2 µg/mL (≈ 5.12 µM)
[7]
  MIC: 0.25 µg/mL (≈ 0.64 µM)
[14]
  MIC: 0.13 µg/mL (≈ 0.333 µM)
[9]
  MIC: 1 µg/mL (≈ 2.56 µM)

## CC(C)(C)n1cc(C(=O)O)c(=O)c2cc(F)c(N3C[C@H]4C[C@@H]3CN4)cc21.CS(=O)(=O)O
[1]
  MIC: 2 µg/mL
[17]
  MIC: 0.13 µg/mL
[2]
  MIC: 0.5 µg/mL
[18]
  solubility: 230 µg/mL
[3]
  MIC: 0.25 µg/mL
[4]
  MIC: 0.25 µg/mL
[6]
  MIC: 4 µg/mL
[8]
  MIC: 0.5 µg/mL
[14]
  MIC: 0.5 µg/mL
[9]
  MIC: 2 µg/mL

## CN1C2CCC1CN(c1cc3c(cc1F)c(=O)c(C(=O)O)cn3C(C)(C)C)C2.Cl
[1]
  MIC: 2 µg/mL
[2]
  MIC: 0.13 µg/mL
[3]
  MIC: 0.13 µg/mL
[4]
  MIC: 0.5 µg/mL
[5]
  MIC: 0.5 µg/mL
[6]
  MIC: 8 µg/mL
[7]
  MIC: 0.13 µg/mL
[8]
  MIC: 4 µg/mL
[9]
  MIC: 1 µg/mL

## CC(C)(C)n1cc(C(=O)O)c(=O)c2cc(F)c(N3C[C@H]4C[C@@H]3CN4)nc21
[19]
  half-life: 4.5 h
[1]
  MIC: 0.13 µg/mL (≈ 0.361 µM)
[10]
  ED50: 4.9 mg/kg
[20]
  MIC: 0.06 µg/mL (≈ 0.166 µM)
[2]
  MIC: 0.06 µg/mL (≈ 0.166 µM)
[21]
  dose excreted: 20%
[11]
  ED50: 1.6 mg/kg
[12]
  ED50: 1.8 mg/kg
[13]
  ED50: 4.7 mg/kg
[3]
  MIC: 0.06 µg/mL (≈ 0.166 µM)
[4]
  MIC: 0.06 µg/mL (≈ 0.166 µM)
[22]
  LD50: 5000 mg/kg
[6]
  MIC: 1 µg/mL (≈ 2.77 µM)
[23]
  Cmax: 5600 ng/mL
[24]
  AUC: 55000 ng·h/mL
[25]
  LD50: 303 mg/kg
[26]
  solubility: 80 µg/mL (≈ 222 µM)
[8]
  MIC: 0.25 µg/mL (≈ 0.694 µM)
[14]
  MIC: 0.06 µg/mL (≈ 0.166 µM)
[9]
  MIC: 0.25 µg/mL (≈ 0.694 µM)

## O=C(O)c1cn(C2CC2)c2cc(N3CCNCC3)c(F)cc2c1=O [CIPROFLOXACIN]
[1]
  MIC: 0.5 µg/mL (≈ 1.51 µM)
[10]
  ED50: 1.5 mg/kg
[2]
  MIC: 0.13 µg/mL (≈ 0.392 µM)
[12]
  ED50: 1 mg/kg
[13]
  ED50: 2.6 mg/kg
[4]
  MIC: 0.3 µg/mL (≈ 0.905 µM)
[6]
  MIC: 4 µg/mL (≈ 12.1 µM)
[7]
  MIC: 0.03 µg/mL (≈ 0.0905 µM)
[8]
  MIC: 0.13 µg/mL (≈ 0.392 µM)
[9]
  MIC: 0.015 µg/mL (≈ 0.0453 µM)
[27]
  ED50: 3.4 mg/kg

## CCn1cc(C(=O)O)c(=O)c2cc(F)c(N3CCNCC3)cc21 [NORFLOXACIN]
[1]
  MIC: 4 µg/mL (≈ 12.5 µM)
[10]
  ED50: 8 mg/kg
[2]
  MIC: 0.25 µg/mL (≈ 0.783 µM)
[12]
  ED50: 13 mg/kg
[13]
  ED50: 12.6 mg/kg
[3]
  MIC: 0.06 µg/mL (≈ 0.188 µM)
[4]
  MIC: 0.13 µg/mL (≈ 0.407 µM)
[6]
  MIC: 8 µg/mL (≈ 25.1 µM)
[7]
  MIC: 0.03 µg/mL (≈ 0.0939 µM)
[8]
  MIC: 0.5 µg/mL (≈ 1.57 µM)
[14]
  MIC: 0.13 µg/mL (≈ 0.407 µM)
[9]
  MIC: 0.015 µg/mL (≈ 0.047 µM)
[27]
  ED50: 1.9 mg/kg
